Data: ChEMBL document CHEMBL1687854 (Antimicrob Agents Chemother, 2011)

Assays:
Homo sapiens [1] = assay: Non-renal clearance in healthy human at 500 mg, iv; assay type: ADME, organism-based; settings: in vivo
In short: (§1)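 Healthy volunteers (n = 12) got a single 1-h 500-mg IV infusion. Plasma was sampled predose and at 0.25–12 h and assayed by LC-MS/MS (LLOQ 0.1 μg/ml). Noncompartmental analysis gave CL = dose/AUC0-∞ and CL_R = 0–12 h urinary amount/AUC0-12. Nonrenal CL = CL − CL_R. Values are means ± SD.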

[2] = AUC (0 to infinity) in end stage renal disease patient undergoing 12 hours continuous venovenous hemofiltration at 500 mg, iv; assay type: ADME, organism-based; set-up: dose 500 mg, time infinity, route intravenous; settings: human, plasma
[3] = Terminal half life in end stage renal disease patient undergoing 12 hours continuous venovenous hemofiltration at 500 mg, iv; assay type: ADME, organism-based; settings: human, in vivo, read-out: beta t1/2 (converted)
In short: (§2)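 Prefilter plasma was taken up to 12 h and measured by LC-MS/MS. Terminal λz came from log-linear regression over 1.5–12 h, and t1/2 = 0.693/λz (noncompartmental).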

[4] = (§3) Clearance in end stage renal disease patient undergoing 12 hours continuous venovenous hemofiltration at 500 mg, iv; assay type: ADME, organism-based; settings: human, in vivo, 500 mg
Homo sapiens [5] = assay: as §3; assay type: ADME, organism-based; settings: in vivo, 12 h
Homo sapiens [6] = assay: Non-renal clearance in end stage renal disease patient undergoing 12 hours continuous venovenous hemofiltration at 500 mg, iv; assay type: ADME, organism-based; settings: in vivo
In short: (§4)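 For dialysis-dependent subjects on CVVH or CVVHDF after a 1-h 500-mg IV infusion, nonrenal CL = CL − (CL_R + CL_CRRT). CL_CRRT was the UF (or UF/dialysate) flow rate for each collection interval × the average sieving (or saturation) coefficient, where each coefficient is the fluid/plasma concentration ratio from paired samples at 1.25–12 h. Values are means ± SD.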

[7] = AUC (0 to infinity) in end stage renal disease patient undergoing 12 hours continuous venovenous hemodiafiltration at 500 mg, iv; assay type: ADME, organism-based; set-up: dose 500 mg, route intravenous, time infinity; settings: human, plasma
[8] = Terminal half life in end stage renal disease patient undergoing 12 hours continuous venovenous hemodiafiltration at 500 mg, iv; assay type: ADME, organism-based; settings: human, in vivo, read-out: beta t1/2 (converted); in short: as §2
[9] = (§5) Clearance in end stage renal disease patient undergoing 12 hours continuous venovenous hemodiafiltration at 500 mg, iv; assay type: ADME, organism-based; settings: human, in vivo, 500 mg
Homo sapiens [10] = assay: as §5; assay type: ADME, organism-based; settings: in vivo, 12 h
Homo sapiens [11] = assay: Non-renal clearance in end stage renal disease patient undergoing 12 hours continuous venovenous hemodiafiltration at 500 mg, iv; assay type: ADME, organism-based; settings: in vivo; in short: as §4
[12] = (§6) Clearance in healthy human at 500 mg, iv; assay type: ADME, organism-based; settings: in vivo, 500 mg; in short: as §1
Homo sapiens [13] = assay: as §6; assay type: ADME, organism-based; settings: in vivo; in short: as §1
[14] = Renal clearance in healthy human at 500 mg, iv; assay type: ADME, organism-based, Kidney; settings: in vivo, read-out: CL_renal (converted); in short: as §1
Homo sapiens [15] = assay: Toxicity in healthy human assessed as pancreatitis at 500 mg, iv after 1 day; assay type: organism-based; settings: in vivo, 24 h
Homo sapiens [16] = assay: Toxicity in healthy human assessed as pancreatitis at 500 mg, iv after 2 days; assay type: organism-based; settings: in vivo, 48 h

Structure (SMILES): C[C@@H](O)[C@@H](C(=O)O)[C@@H]1NC(C(=O)O)=C(S[C@@H]2CN[C@H](CNS(N)(=O)=O)C2)[C@@H]1C
- CL (Homo sapiens [1]): 14.2 L/h

Structure (SMILES): C[C@@H](O)[C@H]1C(=O)N2C(C(=O)O)=C(S[C@@H]3CN[C@H](CNS(N)(=O)=O)C3)[C@H](C)[C@H]12 [DORIPENEM]
- AUC(0-inf) [2]: 114 µg·h/mL
- half-life [3]: 4.24 h
- clearance [4]: 82.4 mL/min
- CL (Homo sapiens [5]): 4.94 L/h
- CL (Homo sapiens [6]): 3.58 L/h
- AUC(0-inf) [7]: 87.5 µg·h/mL
- half-life [8]: 3.87 h
- clearance [9]: 98.2 mL/min
- CL (Homo sapiens [10]): 5.98 L/h
- CL (Homo sapiens [11]): 4.22 L/h
- clearance [12]: 265 mL/min
- CL (Homo sapiens [13]): 15.9 L/h
- CL renal [14]: 153 mL/min
- CL (Homo sapiens [1]): 6.73 L/h
- Activity (Homo sapiens [15]): Toxic
- Activity (Homo sapiens [16]): Non-toxic
